Source: ChEMBL document CHEMBL1155222, “Synthesis and anticancer activity of N-bis(trifluoromethyl)alkyl-N'-thiazolyl and N-bis(trifluoromethyl)alkyl-N'-benzothiazolyl ureas” (2009)

Legend:
Assay type in all cases: functional
LOX IMVI = assay: Anticancer activity against human LOXIMVI cells after 48 hrs by sulforhodamine B assay
Outline: (§1)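 NCI 60-cell-line screen. Cells grown in RPMI 1640 with 5% FBS and 2 mM L-glutamine, plated at 5000–40,000 cells/well, and preincubated 24 h at 37 °C under 5% CO2. Compounds were taken from DMSO stocks and tested at five final concentrations, 10^-4 to 10^-8 M, for 48 h. Cells were TCA-fixed, stained with 0.4% SRB, and read at 515 nm. GI50, TGI and LC50 were derived as log molar values.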

PC-3 = assay: Anticancer activity against human PC3 cells after 48 hrs by sulforhodamine B assay; conditions: PC-3, 48 h; outline: as §1
SK-MEL-2 = assay: Anticancer activity against human SK-MEL-2 cells after 48 hrs by sulforhodamine B assay; conditions: SK-MEL-2, 48 h; outline: as §1
OVCAR-3 = assay: Anticancer activity against human OVCAR-3 cells after 48 hrs by sulforhodamine B assay; conditions: OVCAR-3, 48 h; outline: as §1
UO-31 = assay: Anticancer activity against human UO31 cells after 48 hrs by sulforhodamine B assay; conditions: UO-31, 48 h
Outline: (§2)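 NCI 60-cell-line panel; cells grown in RPMI 1640 with 5% FBS and 2 mM L-glutamine, plated at 5000–40,000 cells/well and preincubated 24 h at 37 °C, 5% CO2. Compounds came from DMSO stocks diluted in medium with gentamicin and were tested at five final concentrations, 10^-4 to 10^-8 M, for 48 h. Cells were fixed with TCA, stained with SRB and read at 515 nm. GI50, TGI and LC50 were derived as log molar values.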

DU-145 = assay: Anticancer activity against human DU145 cells after 48 hrs by sulforhodamine B assay; conditions: DU-145, 48 h; outline: as §1
EKVX = assay: Anticancer activity against human EKVX cells after 48 hrs by sulforhodamine B assay; outline: as §1
SF-268 = assay: Anticancer activity against human SF268 cells after 48 hrs by sulforhodamine B assay; conditions: SF-268, 48 h; outline: as §1
SF-539 = assay: Anticancer activity against human SF539 cells after 48 hrs by sulforhodamine B assay; conditions: SF-539, 48 h; outline: as §1
MDA-MB-435 = assay: Anticancer activity against human MDA-MB-435 cells after 48 hrs by sulforhodamine B assay; conditions: MDA-MB-435, 48 h; outline: as §1
T47D = assay: Anticancer activity against human T47D cells after 48 hrs by sulforhodamine B assay; outline: as §2
KM12 = assay: Anticancer activity against human KM12 cells after 48 hrs by sulforhodamine B assay; conditions: KM12, 48 h; outline: as §1
SR = assay: Anticancer activity against human SR cells after 48 hrs by sulforhodamine B assay; outline: as §2
UACC-62 = assay: Anticancer activity against human UACC62 cells after 48 hrs by sulforhodamine B assay; conditions: UACC-62, 48 h; outline: as §2
NCI-H322M = assay: Anticancer activity against human NCI-H322M cells after 48 hrs by sulforhodamine B assay; outline: as §1
ACHN = assay: Anticancer activity against human ACHN cells after 48 hrs by sulforhodamine B assay; outline: as §1
U-251 = assay: Anticancer activity against human U251 cells after 48 hrs by sulforhodamine B assay; conditions: U-251, 48 h; outline: as §2
TK-10 = assay: Anticancer activity against human TK10 cells after 48 hrs by sulforhodamine B assay; conditions: TK-10, 48 h; outline: as §2
K562 = assay: Anticancer activity against human K562 cells after 48 hrs by sulforhodamine B assay; conditions: K562, 48 h; outline: as §1
HT-29 = assay: Anticancer activity against human HT-29 cells after 48 hrs by sulforhodamine B assay; conditions: HT-29, 48 h; outline: as §1
CCRF-CEM = assay: Anticancer activity against human CCRF-CEM cells after 48 hrs by sulforhodamine B assay; outline: as §1
RXF 393 = assay: Anticancer activity against human RXF393 cells after 48 hrs by sulforhodamine B assay; conditions: RXF 393, 48 h; outline: as §1
786-0 = assay: Anticancer activity against human 786-0 cells after 48 hrs by sulforhodamine B assay; conditions: 786-0, 48 h; outline: as §1
A549 = assay: Anticancer activity against human A549 cells after 48 hrs by sulforhodamine B assay; conditions: A549, 48 h; outline: as §1
M14 = assay: Anticancer activity against human M14 cells after 48 hrs by sulforhodamine B assay; conditions: M14, 48 h; outline: as §1
MOLT-4 = assay: Anticancer activity against human MOLT4 cells after 48 hrs by sulforhodamine B assay; conditions: MOLT-4, 48 h; outline: as §1
NCI-H522 = assay: Anticancer activity against human NCI-H522 cells after 48 hrs by sulforhodamine B assay; conditions: NCI-H522, 48 h; outline: as §1
COLO 205 = assay: Anticancer activity against human COLO205 cells after 48 hrs by sulforhodamine B assay; conditions: COLO 205, 48 h; outline: as §1
Malme-3M = assay: Anticancer activity against human MALME-3M cells after 48 hrs by sulforhodamine B assay; outline: as §1
SK-MEL-28 = assay: Anticancer activity against human SK-MEL-28 cells after 48 hrs by sulforhodamine B assay; conditions: SK-MEL-28, 48 h; outline: as §1
OVCAR-8 = assay: Anticancer activity against human OVCAR8 cells after 48 hrs by sulforhodamine B assay; conditions: OVCAR-8, 48 h; outline: as §1
SN12C = assay: Anticancer activity against human SN12C cells after 48 hrs by sulforhodamine B assay; outline: as §2
UACC-257 = assay: Anticancer activity against human UACC257 cells after 48 hrs by sulforhodamine B assay; conditions: UACC-257, 48 h; outline: as §2
SF-295 = assay: Anticancer activity against human SF295 cells after 48 hrs by sulforhodamine B assay; conditions: SF-295, 48 h; outline: as §1
CAKI-1 = assay: Anticancer activity against human Caki1 cells after 48 hrs by sulforhodamine B assay; conditions: CAKI-1, 48 h; outline: as §1
MDA-MB-231 = assay: Anticancer activity against human MDA-MB-231 cells after 48 hrs by sulforhodamine B assay; conditions: MDA-MB-231, 48 h; outline: as §1
HCT-116 = assay: Anticancer activity against human HCT116 cells after 48 hrs by sulforhodamine B assay; conditions: HCT-116, 48 h; outline: as §1
A498 = assay: Anticancer activity against human A498 cells after 48 hrs by sulforhodamine B assay; conditions: A498, 48 h; outline: as §1
HOP-62 = assay: Anticancer activity against human HOP62 cells after 48 hrs by sulforhodamine B assay; conditions: HOP-62, 48 h; outline: as §1
HCT-15 = assay: Anticancer activity against human HCT15 cells after 48 hrs by sulforhodamine B assay; conditions: HCT-15, 48 h; outline: as §1
IGROV-1 = assay: Anticancer activity against human IGROV1 cells after 48 hrs by sulforhodamine B assay; conditions: IGROV-1, 48 h; outline: as §1
NCI-H226 = assay: Anticancer activity against human NCI-H226 cells after 48 hrs by sulforhodamine B assay; conditions: NCI-H226, 48 h; outline: as §1
NCI-H460 = assay: Anticancer activity against human NCI-H460 cells after 48 hrs by sulforhodamine B assay; conditions: NCI-H460, 48 h; outline: as §1
OVCAR-5 = assay: Anticancer activity against human OVCAR5 cells after 48 hrs by sulforhodamine B assay; conditions: OVCAR-5, 48 h; outline: as §1
MDA-N = assay: Anticancer activity against human MDA-N cells after 48 hrs by sulforhodamine B assay; outline: as §1

O=c1[nH]cc(F)c(=O)[nH]1 [FLUOROURACIL]
GI50 (LOX IMVI): 0.245 µM | GI50 (PC-3): 2.34 µM | GI50 (SK-MEL-2): 56.2 µM | GI50 (OVCAR-3): 0.0158 µM | GI50 (UO-31): 1.41 µM | GI50 (DU-145): 0.363 µM | GI50 (EKVX): 61.7 µM | GI50 (SF-268): 1.58 µM | GI50 (SF-539): 0.0631 µM | GI50 (MDA-MB-435): 0.0724 µM | GI50 (T47D): 8.13 µM | GI50 (KM12): 0.214 µM | GI50 (SR): 0.024 µM | GI50 (UACC-62): 0.525 µM | GI50 (NCI-H322M): 0.178 µM | GI50 (ACHN): 0.295 µM | GI50 (U-251): 0.912 µM | GI50 (TK-10): 1.12 µM | GI50 (K562): 3.55 µM | GI50 (HT-29): 0.178 µM | GI50 (CCRF-CEM): 9.77 µM | GI50 (RXF 393): 2.63 µM | GI50 (786-0): 0.724 µM | GI50 (A549): 0.191 µM | GI50 (M14): 0.977 µM | GI50 (MOLT-4): 0.355 µM | GI50 (NCI-H522): 7.24 µM | GI50 (COLO 205): 0.158 µM | GI50 (Malme-3M): 0.0513 µM | GI50 (SK-MEL-28): 1.02 µM | GI50 (OVCAR-8): 1.74 µM | GI50 (SN12C): 0.501 µM | GI50 (UACC-257): 3.55 µM | GI50 (SF-295): 0.229 µM | GI50 (CAKI-1): 0.0724 µM | GI50 (MDA-MB-231): 6.61 µM | GI50 (HCT-116): 0.229 µM | GI50 (A498): 0.398 µM | GI50 (HOP-62): 0.398 µM | GI50 (HCT-15): 0.11 µM | GI50 (IGROV-1): 1.23 µM | GI50 (NCI-H226): 55 µM | GI50 (NCI-H460): 0.0562 µM | GI50 (OVCAR-5): 11 µM

CC(NC(=O)Nc1nc2ccccc2s1)(C(F)(F)F)C(F)(F)F
GI50 (LOX IMVI): 36.3 µM | GI50 (PC-3): 34.7 µM | GI50 (SK-MEL-2): 30.2 µM | GI50 (UO-31): 2.19 µM | GI50 (DU-145): 91.2 µM | GI50 (EKVX): 74.1 µM | GI50 (SF-268): 29.5 µM | GI50 (SF-539): 24.5 µM | GI50 (MDA-N): 97.7 µM | GI50 (MDA-MB-435): 41.7 µM | GI50 (T47D): 38 µM | GI50 (KM12): 46.8 µM | GI50 (SR): 3.63 µM | GI50 (UACC-62): > 100 µM | GI50 (NCI-H322M): 26.9 µM | GI50 (ACHN): 28.8 µM | GI50 (U-251): 33.9 µM | GI50 (TK-10): 49 µM | GI50 (K562): 17 µM | GI50 (HT-29): 19.5 µM | GI50 (CCRF-CEM): 27.5 µM | GI50 (RXF 393): 64.6 µM | GI50 (786-0): 20.4 µM | GI50 (A549): 16.2 µM | GI50 (M14): 37.2 µM | GI50 (MOLT-4): 18.2 µM | GI50 (NCI-H522): 24.5 µM | GI50 (COLO 205): 38 µM | GI50 (Malme-3M): 15.1 µM | GI50 (SK-MEL-28): 72.4 µM | GI50 (OVCAR-8): 52.5 µM | GI50 (SN12C): 25.7 µM | GI50 (UACC-257): 51.3 µM | GI50 (SF-295): 60.3 µM | GI50 (CAKI-1): 38.9 µM | GI50 (MDA-MB-231): 34.7 µM | GI50 (HCT-116): 41.7 µM | GI50 (A498): > 100 µM | GI50 (HOP-62): 31.6 µM | GI50 (HCT-15): > 100 µM | GI50 (IGROV-1): 41.7 µM | GI50 (NCI-H226): 38.9 µM | GI50 (NCI-H460): 24.5 µM | GI50 (OVCAR-5): 81.3 µM

O=C(Nc1nccs1)NC(C(F)(F)F)C(F)(F)F
GI50 (LOX IMVI): 58.9 µM | GI50 (PC-3): 38 µM | GI50 (SK-MEL-2): 45.7 µM | GI50 (OVCAR-3): 42.7 µM | GI50 (UO-31): 35.5 µM | GI50 (DU-145): 63.1 µM | GI50 (EKVX): 41.7 µM | GI50 (SF-268): 29.5 µM | GI50 (SF-539): > 100 µM | GI50 (MDA-N): > 100 µM | GI50 (MDA-MB-435): 79.4 µM | GI50 (T47D): 45.7 µM | GI50 (KM12): 39.8 µM | GI50 (SR): 24 µM | GI50 (UACC-62): 63.1 µM | GI50 (NCI-H322M): 87.1 µM | GI50 (ACHN): 55 µM | GI50 (U-251): 33.9 µM | GI50 (TK-10): 51.3 µM | GI50 (K562): 36.3 µM | GI50 (HT-29): 91.2 µM | GI50 (RXF 393): 77.6 µM | GI50 (786-0): > 100 µM | GI50 (A549): 60.3 µM | GI50 (M14): > 100 µM | GI50 (MOLT-4): 40.7 µM | GI50 (NCI-H522): 23.4 µM | GI50 (COLO 205): 52.5 µM | GI50 (Malme-3M): 29.5 µM | GI50 (SK-MEL-28): > 100 µM | GI50 (OVCAR-8): 39.8 µM | GI50 (SN12C): 43.7 µM | GI50 (UACC-257): 35.5 µM | GI50 (SF-295): 43.7 µM | GI50 (CAKI-1): 55 µM | GI50 (MDA-MB-231): 58.9 µM | GI50 (HCT-116): 38 µM | GI50 (A498): 95.5 µM | GI50 (HOP-62): > 100 µM | GI50 (HCT-15): 66.1 µM | GI50 (IGROV-1): 95.5 µM | GI50 (NCI-H226): 57.5 µM | GI50 (NCI-H460): 34.7 µM | GI50 (OVCAR-5): 91.2 µM
